Assay outcomes: PubChem BioAssay, several laboratories
Hck Nef HTS: inhibitors of human Hck kinase activated by Nef; 0.68% of 220,000 active; P08631; Recombinant Hck-YEEI plus Nef, Z-Lyte FRET kinase assay; inhibition, % at 20 µM;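 active = Hck-Nef kinase inhibition above about 50%, limit read from the data; inactive = inhibition below that limit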;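 also: 0% = DMSO with Hck plus Nef and 100% = Hck alone without Nef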
Target sequence (P08631 whole entry, looked up): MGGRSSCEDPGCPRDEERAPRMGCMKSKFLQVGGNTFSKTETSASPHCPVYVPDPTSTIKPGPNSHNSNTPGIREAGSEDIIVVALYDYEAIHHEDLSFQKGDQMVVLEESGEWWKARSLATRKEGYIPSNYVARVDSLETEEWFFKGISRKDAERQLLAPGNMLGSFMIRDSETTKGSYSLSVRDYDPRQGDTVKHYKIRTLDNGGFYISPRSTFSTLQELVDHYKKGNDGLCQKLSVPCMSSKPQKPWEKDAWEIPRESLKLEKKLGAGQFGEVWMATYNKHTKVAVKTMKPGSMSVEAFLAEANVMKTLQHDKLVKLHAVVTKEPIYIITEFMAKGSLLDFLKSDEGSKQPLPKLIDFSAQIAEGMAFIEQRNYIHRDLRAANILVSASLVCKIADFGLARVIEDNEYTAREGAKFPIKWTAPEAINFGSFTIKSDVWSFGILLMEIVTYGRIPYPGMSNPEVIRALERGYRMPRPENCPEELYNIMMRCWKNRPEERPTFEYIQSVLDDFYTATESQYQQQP
Runt-CBFb FRET: blocks binding of human RUNX1 Runt domain to CBFb; AID 1496; Q01196+Q13951; inhibition, % at 20 µM; 0.46% of 220,000 active; Cerulean-Runt/Venus-CBFb FRET ratio 530/480, 1 h;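 active = inhibition over about 50% at 20 µM in the single-dose screen, limit read from the data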;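 also: 0% = DMSO wells and 100% = excess unlabeled CBFb competitor control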
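Assay system: Cerulean-tagged RUNX1 Runt domain (FRET donor) fusion protein / Amount: 100 nM each of Venus-CBFb and Cerulean-Runt domain / Medium: Tris buffer pH 7.5 with salts and BSA / Also added: Venus-CBFb 100 nM / Schedule: 1 h complex formation plus 1 h compound treatment, room temperature / Signal: FRET fluorescence / Read-out: loss of energy transfer signal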
Runt-SMMHC FRET: blocks binding of human RUNX1 Runt domain to CBFb-SMMHC; Cerulean-Runt/Venus-CBFb-SMMHC FRET ratio 530/480, 1 h; inhibition, % at 20 µM; 0.74% of 220,000 active;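 active = mean inhibition across duplicate retests at 20 µM reaching about 50%, limit read from the data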;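 also: 0% = DMSO wells and 100% = wells with excess untagged CBFb-SMMHC; inhibitors lower the FRET ratio by blocking Runt binding to CBFb-SMMHC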
RanGTP-Impb inh: inhibitors of RanGTP-importin-beta interaction, primary screen, biochemical, FRET, CFP-Ran, YFP-importin-beta, homogeneous; 1.1% of 300,000 active; inhibition, % (no concentration beside the values); cell-free CFP-Ran/YFP-importin-beta FRET ratio; AID 2216;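 active = more than half of the replicate wells show a fall in the fluorescence ratio signal beyond about 16%, limit read from the data, passing the limit was not always enough; inconclusive = exactly half of the replicate wells pass the set limit; inactive = fewer than half of replicates pass the limit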;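 also: 0% = DMSO wells and 100% = Ran loaded with GDP instead of GTP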
TbHK1 inh: blocks Trypanosoma brucei hexokinase 1 activity | recombinant TbHK1, G6PDH-coupled NADH A340 | inhibition, % at 10 µM | 0.11% of 220,000 active;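 active = inhibition of 50% or more in the single-dose primary screen; inactive = inhibition below 50%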
An asterisk follows results filed as active; ? = inconclusive; . = no result shown. Shown are actives, neighbours in structure and some others; about 1.9% of the full set was active somewhere.

SMILES	Hck Nef HTS	Runt-CBFb FRET	Runt-SMMHC FRET	RanGTP-Impb inh	TbHK1 inh
COc1cc(/C=N/Nc2snc(SC)c2C#N)ccc1O	2	30	27	10	-16
COc1ccc(C2C(C(N)=O)=C(C)Nc3nc(CCCO)nn32)cc1OC (stereo not drawn)	.	.	.	6	.
CCOc1ccc2nc(SCC(=O)NCC3CCCO3)c(C#N)cc2c1 (stereo not drawn)	.	.	.	3	.
Cc1cccn2c(=O)c3cc(C(=O)N(C)C)n(C)c3nc12	23	-11	-24	-5	-27
COC(=O)C1=CN(C)C=C(C(=O)OC)C1c1ccccc1Cl	70*	5	83*	87*	1
Cc1cc(C)cc(C(=O)N2CCC3(CC2)NCCc2[nH]cnc23)c1	.	.	.	3	.
CCc1ccc(-c2cn3nc(C)c(C)nc3n2)cc1	22	.	74	107*	-5
Clc1cncc(Cl)c1NNc1c2ccccc2nc2ccccc12	9	128*	83*	23*	-9
Cc1cc(S(=O)(=O)N2CCOCC2)ccc1OCC(=O)NCCN1CCOCC1	.	.	.	-2	.
COc1ccc(CNC(=O)c2cc3c(=O)n4ccccc4nc3n(Cc3ccco3)c2=N)cc1	1	.	.	.	-4
CNC(=O)c1c(NC(=O)c2ccc(S(=O)(=O)N3CCCCC3)cc2)sc2c1CCN(C(C)C)C2	.	.	.	93*	.
CC1(c2ccc(OC(F)F)cc2)NC(=O)N(/N=C/c2c(O)ccc3ccccc23)C1=O (stereo not drawn)	3	39	71*	7	19
CCC(=O)Oc1ccc2oc(=O)cc(C)c2c1	3	0	-2	-3	-3
Cc1ccc(S(=O)(=O)c2cc3c(=O)n4cc(C)ccc4nc3n(CC3CCCO3)c2=N)cc1 (stereo not drawn)	.	86*	90*	.	.
O=c1[nH]c2ccccc2c(O)c1-[n+]1ccccc1	15	20	3	-1	-8
N/C(Cc1nc2ccccc2s1)=N\O	-13	4	5	85*	-2
CCC(=O)Oc1ccc2c(c1)OC1(OC(C)=O)OC(C)CC1=C2C (stereo not drawn)	157*	10	14	1	-40
COc1ccc(C(=O)N/N=C/c2sc3ccccc3c2O)cc1	4	18	71	8	0
O=C(Oc1cccccc1=O)c1ccccc1	-1	3	0	63*	-12
Cc1ccc(S(=O)(=O)N2CCCCC2)cc1NC(=O)COC(=O)Cc1cccc(C(F)(F)F)c1	2	-2	1	1	-1
N#Cc1c(NCCN)nc(NCc2ccccc2)c2c1CCN(Cc1ccccc1)C2	5	27	.	.	-6
COc1ccc(/C=C(/C(=O)c2cccs2)N2C=CC=CC2=C(C#N)C#N)cc1	-1	46	28	22*	-31
CCn1c(CSc2nccn2C)nc2cc(C(=O)O)ccc21	0	18	53*	0	0
Nc1cccc2c1C(=O)N(C(=O)c1ccco1)C2=O	-86	-45	84*	26*	-16
CCn1c(SCC(=O)Nc2cccc(OC)c2)nc2c(c1=O)SCC2	.	.	.	4	.
SMILES	Hck Nef HTS	Runt-CBFb FRET	Runt-SMMHC FRET	RanGTP-Impb inh	TbHK1 inh
Cc1ccc(NC(=O)c2cccc(S(=O)(=O)N3CCN(c4ccccc4)CC3)c2)nc1	.	.	.	1	.
OCCCNc1c2ccccc2nc2ccccc12	.	.	.	51*	.
CCC(C)(C)n1nnnc1C(c1cc2cc3c(cc2[nH]c1=O)OCO3)N1CCN(C)CC1 (stereo not drawn)	4	40	66*	3	20
O=C(O)c1ccc(-n2c(O)c(C=C3N=c4ccccc4=N3)sc2=S)cc1	3	6	-8	-3	-10
Cc1ccc(S(=O)(=O)N2CCCOC2CNC(=O)C(=O)NCc2ccco2)cc1 (stereo not drawn)	0	-1	4	-2	0
Cc1cc(NCCCOC(C)C)n2c(nc3ccccc32)c1C#N	.	.	.	26*	.
CC(=O)COc1ccc2c(c1C)O/C(=C\c1ccco1)C2=O	.	.	.	18*	.
Cc1ccc(NC(=O)COC(=O)CN2C(=O)c3ccccc3C2=O)cc1S(=O)(=O)N(C)C	-11	0	1	40*	9
O=C(/C=C/c1ccccc1[N+](=O)[O-])NCc1cccnc1	1	0	-3	0	-10
CC(=O)N(CN1C(=O)c2ccccc2C1=O)c1cccc(C)c1	4	-2	-2	1	4
COC(=O)c1c(C)c2c(C)cc3ccccn3c-2c1C(=O)OC	-3	-9	-34	-1	-46
COC(=O)c1c(NC(=O)CCS(=O)(=O)c2ccccc2)sc2c1CCN(C)C2	.	.	.	79*	.
N#Cc1c(N)n(CCc2ccc(F)cc2)c2nc3ccccc3nc12	9	93*	77*	44*	-7
CNc1ccc(Br)cc(C(=O)/C=C/c2cccc(OC)c2OC)c1=O	0	-1	-19	3	-18
Cc1ccc2nc3c(cc(C(=O)NCCc4ccccc4)c(=N)n3CCCN3CCOCC3)c(=O)n2c1	.	.	.	168*	.
N=c1c(C(=O)NCC2CCCO2)cc2c(=O)n3ccccc3nc2n1C1CCCC1 (stereo not drawn)	.	.	.	186*	.
CCc1ccc(NC(=O)CN(c2cc(C)cc(C)c2)S(=O)(=O)c2c(C)[nH]c(=O)[nH]c2=O)cc1	.	.	.	21*	.
N#CC1=C(N)Oc2n[nH]c(-c3ccccc3)c2C1c1cccnc1 (stereo not drawn)	3	0	-1	2	-5
Cc1cccc(C(=O)N=c2c(C#N)cc3c(=O)n4cccc(C)c4nc3n2Cc2ccco2)c1	28	95*	.	112*	-8
Cn1cccc1C(=O)OCc1ccc(C(C)(C)C)cc1	.	.	.	6	.
CC(=O)c1cccc(NC(=O)C2CCN(S(=O)(=O)c3c(C)n[nH]c3C)CC2)c1	3	100*	0	0	3
O=C(Nc1nccs1)NC(C(F)(F)F)C(F)(F)F	3	-1	2	5	-4
O=C(O)C(=O)/C(=C\c1ccccc1)c1ccc2ccccc2n1	18	7	52*	31*	-12
COc1ccc(CCNC(=O)c2c(C)nc3ccccn23)cc1OC	19	1	0	6	0
c1cc(CNC23CC4CC(CC(C4)C2)C3)ccn1	21	0	0	-1	3
CCCCC[C@H](O)/C=C/[C@H]1C=CC(=O)[C@@H]1C/C=C\CCCC(=O)O	57*	7	0	.	41
CC1=C(C(=O)OC(C)C)C(c2ccc(N(C)C)cc2)C2=C(CC(C)(C)CC2=O)N1 (stereo not drawn)	1	5	9	1	-20
CCOC(=O)/C(C#N)=C\c1ccc(CC)s1	2	-1	-7	0	-14
Cc1cccn2c(=O)c3cc(S(=O)(=O)c4ccccc4)c(=N)n(Cc4cccnc4)c3nc12	.	.	.	139*	.
